{"source": "ChEMBL document CHEMBL1255201", "about": "“A novel arylethynyltriazole acyclonucleoside inhibits proliferation of drug-resistant pancreatic cancer cells” (2010)", "test_system": "MIA PaCa-2", "assay": "Growth inhibition of human MIAPaCa2 cells after 48 hrs by MTT assay", "type": "functional", "method_in_brief": "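Cells seeded at 15,000/well, attached overnight, then medium replaced with fresh medium alone (control) or medium containing compound; 48 h at 37 °C, 5% CO2. Viable cells quantified by MTT colorimetric assay.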", "data": [{"molecule": "Nc1ccn([C@@H]2O[C@H](CO)[C@@H](O)C2(F)F)c(=O)n1", "note": "[GEMCITABINE]", "values": [{"measurement": "inhibition (INH)", "value": 30, "unit": "%"}]}]}
